The results in this text go back to ChEMBL document CHEMBL1128708, “Synthesis of alkyl chain-modified ether lipids and evaluation of their in vitro cytotoxicity” (J Med Chem, 1995).

The subject of one data set is K562. The data set is described as follows: Antiproliferative activity of compound was measured on human tumor cell line K-562. Format: functional, cell-based. In short, it runs like this:
(§1)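 Suspension cells at 1 × 10^6 cells/mL in RPMI-1640 with 10% heat-inactivated FCS and 2 mM L-glutamine, 37 °C, 5% CO2. Incubated 120 h with graded ether lipid concentrations (final EtOH ≤0.2%), then counted electronically. IC50 from dose–response curves; two experiments in duplicate, average ± SD.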

A further data set has as its system A-431. The data set is described as follows: Antiproliferative activity of compound was measured on human tumor cell line A431. The format is functional, cell-based. The method in brief: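 Adherent cells trypsinized and seeded at 5000 cells/cm2, grown in RPMI-1640 with 10% heat-inactivated FCS and 2 mM L-glutamine. After 24 h, graded concentrations dissolved in complete medium were added for 48 h (final EtOH ≤0.2%). Cells fixed with 10% TCA and stained with 0.4% SRB in 1% acetic acid. Dye solubilized in 10 mM Tris pH 10.4 and read at 550 nm, background-corrected. IC50 from dose–response curves; two to five experiments, eight replicates each.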

For another data set, the species on record is Rattus norvegicus. The data set is described as follows: Maximal non-erythrolytic concentration(MNEC) was measured in erythrocytes from rat citreated blood. Format: functional. The method in brief:
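Rat citrated-blood erythrocytes washed in HBSS and mixed 9:1 with test solution for 30 min at 37 °C. Lysis read spectrophotometrically at 546 nm. Value reported as the maximal concentration (μM) causing no erythrolysis.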

The test system of data set [1] is HL-60. Put plainly: Cytotoxicity measured in HL-60 leukemic cells after a 24 hr incubation period. Format: functional, cell-based, Homo sapiens. The method in brief:
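HL-60 cells kept in RPMI-1640 with 5% heat-inactivated FCS, penicillin/streptomycin and 2 mM L-glutamine, >90% viable before use. 10^6 cells/mL exposed 24 h to 2.5–160 μM (twofold steps). Viability by trypan blue exclusion, as % viable cells versus total control cells. IC50 taken as the concentration giving 50% mortality. Two experiments in triplicate; compounds with IC50 >30 μM tested once.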

Data set [2] has as its system HL-60. Put plainly: Antiproliferative activity of compound was measured on human tumor cell line HL-60. The format is functional, cell-based. In short, it runs like this: as §1
The nature of data set [3]: Partition coefficient (logP). The settings on record: octanol/water. The format is physicochemical. The method in brief: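 Calculated rather than measured, for the C-1 chain including the ether O atom, by the Viswanadhan atom-based method.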

As to `CCCCCCCCCCCC(=O)CCCCCCOC[C@@H](COP(=O)([O-])OCC[N+](C)(C)C)OC`, the IC50 – broadly, the point on the concentration scale where inhibition reaches its midpoint – in the data set on K562 (Homo sapiens, K562) came to 40.2 µM; in the data set on K562 (k562) it was 39.2 µM; in the data set on A-431 (Homo sapiens, A-431), 19.7 µM; with A-431 (a-431), 21.8 µM; in the data set with HL-60 [1] (Homo sapiens, HL-60, 24 h), 5.9 µM; in the data set with HL-60 [1] (hl-60), 11.3 µM. Also, the half-inhibitory concentration (IC50) was 4.4 µM with HL-60 [2] (Homo sapiens, HL-60) and 3 µM in the data set on HL-60 [2] (hl-60). This compound also showed an MNEC in the data set filed under Rattus norvegicus of 20 µM. In data set [3] (read-out: logP), the logP (as a rule, the decadic logarithm of the partition coefficient of the neutral form, usually between octanol and water) was 5.92.
In the data set listed under Rattus norvegicus, `CCCCCCCCC(CCCCCCOCC(COP(=O)([O-])OCC[N+](C)(C)C)OC)c1ccccc1` (stereo unspecified) showed an MNEC of 5 µM. The same compound displayed an IC50 in the data set with HL-60 [1] (Homo sapiens, HL-60, 24 h) of 30.7 µM. In addition, the logP in data set [3] (read-out: logP) worked out at 7.13.
For `CCCCCCC(CCCCCC)CCCCCCCCCCCOCC(COP(=O)([O-])OCC[N+](C)(C)C)OC` (stereo unspecified), in the data set listed under Rattus norvegicus, the MNEC was over 200 µM. For the same compound, inhibition in the data set on HL-60 [1] (Homo sapiens, HL-60, 24 h) was half-maximal at 46 µM (IC50). The logP in data set [3] worked out at 9.08.
As for `CCCCCCCCCCCCCCC(=O)CCCOCC(COP(=O)([O-])OCC[N+](C)(C)C)OC` (stereo unspecified), the concentration for half-maximal inhibition (IC50) was determined as 10.5 µM in the data set with K562 (Homo sapiens, K562); 13.5 µM in the data set on A-431 (Homo sapiens, A-431); 4.1 µM with HL-60 [1] (Homo sapiens, HL-60, 24 h); 1.1 µM in the data set with HL-60 [2] (Homo sapiens, HL-60). For the same compound, the MNEC in the data set filed under Rattus norvegicus turned out to be 10 µM. For the same compound, in data set [3] (read-out: logP), the logP worked out at 5.92.
In the data set filed under Rattus norvegicus, `COC(COCCCCCCCCCCC(=O)c1ccccc1)COP(=O)([O-])OCC[N+](C)(C)C` (stereo unspecified) came in with an MNEC of over 200 µM. The IC50 in the data set on HL-60 [1] (Homo sapiens, HL-60, 24 h) is over 160 µM. In addition, the logP in data set [3] (read-out: logP) came out at 4.29.
For the compound `CCCCCCC(=O)CCCCCCCCCCCOCC(COP(=O)([O-])OCC[N+](C)(C)C)OC` (stereo unspecified), the IC50 is 84.5 µM in the data set on K562 (Homo sapiens, K562); 40.6 µM in the data set on A-431 (Homo sapiens, A-431); 45 µM with HL-60 [1] (Homo sapiens, HL-60, 24 h); 12.3 µM in the data set on HL-60 [2] (Homo sapiens, HL-60). This compound also registered an MNEC in the data set listed under Rattus norvegicus of 50 µM. The logP in data set [3] (read-out: logP) is 5.92.
On to `CCCCCCCCCCCC(C)CCCCCCOCC(COP(=O)([O-])OCC[N+](C)(C)C)OC` (stereo unspecified), for which the MNEC in the data set listed under Rattus norvegicus is 5 µM. For the same compound, the IC50 in the data set on HL-60 [1] (Homo sapiens, HL-60, 24 h) was found to be 8.9 µM. Further, the logP in data set [3] (read-out: logP) came out at 7.1.
The compound `CCCCCCCCCCCC(=O)CCCCCCOCC(COCCCCC[N+](C)(C)C)OC.[Br-]` (stereo unspecified) registered an MNEC in the data set filed under Rattus norvegicus of 5 µM. This compound also yielded an IC50 in the data set with HL-60 [1] (Homo sapiens, HL-60, 24 h) of 4.2 µM.
Take `CCCCCCCCCCCC(=O)CCCCCCOCC(COP(=O)([O-])OCC[N+](C)(C)C)OC` (stereo unspecified): the concentration for half-maximal inhibition (IC50) with K562 (Homo sapiens, K562) came to 41.4 µM; with A-431 (Homo sapiens, A-431), 21.1 µM; in the data set with HL-60 [1] (Homo sapiens, HL-60, 24 h), 9.1 µM; in the data set with HL-60 [2] (Homo sapiens, HL-60), 3 µM. Also, the MNEC in the data set filed under Rattus norvegicus turned out to be 20 µM. Moreover, the log partition coefficient (logP) in data set [3] (read-out: logP) turned out to be 5.92.
In the case of `CCCCCCCCCCCCCCCCC(=O)COCC(COP(=O)([O-])OCC[N+](C)(C)C)OC` (stereo unspecified), the IC50 in the data set on K562 (Homo sapiens, K562) worked out at 9 µM; in the data set on A-431 (Homo sapiens, A-431), 14.2 µM; with HL-60 [1] (Homo sapiens, HL-60, 24 h), 3.5 µM; in the data set with HL-60 [2] (Homo sapiens, HL-60) it was 1.3 µM. In the data set filed under Rattus norvegicus, this compound came in with an MNEC of 5 µM. Besides, in data set [3] (read-out: logP), the logP came to 6.29.
Compound `CCCCCCCCCCCCCCCCCCOCC(COP(=O)(O)OC[C@@H](N)C(=O)O)OC` (stereo partly specified) had an MNEC in the data set filed under Rattus norvegicus of over 200 µM. In the data set with HL-60 [1] (Homo sapiens, HL-60, 24 h), the midpoint of inhibition, the IC50, lay at 25.2 µM.
Take `COC(COCCCCCCCCCCC(O)c1ccccc1)COP(=O)([O-])OCC[N+](C)(C)C` (stereo unspecified): the MNEC in the data set listed under Rattus norvegicus was over 200 µM. In the data set with HL-60 [1] (Homo sapiens, HL-60, 24 h), this compound came in with an IC50 of over 160 µM. The logP in data set [3] (read-out: logP) worked out at 4.7.
On the same counts, the results for `COC(COCCCCCCCCCCCCCCCCc1ccccc1)COP(=O)([O-])OCC[N+](C)(C)C` (stereo unspecified) are 10 µM, 13.2 µM and 7.59.
On the same counts, the results for `CCCCC(CCCC)CCCCCCOCC(COP(=O)([O-])OCC[N+](C)(C)C)OC` (stereo unspecified) are 20 µM, 54 µM and 5.51.
`CCCCCCC(=O)CCCCCCCCCCCOCC(COP(=O)(O)OC[C@@H](N)C(=O)O)OC` (stereo partly specified) displayed an MNEC in the data set listed under Rattus norvegicus of over 200 µM. Further, the 50% inhibitory concentration (IC50) in the data set with HL-60 [1] (Homo sapiens, HL-60, 24 h) was 30 µM.
The matching figures for `CCCCCCCCCCCCCCCCCCOCC(COCCCCC[N+](C)(C)C)OC.[Br-]` (stereo unspecified): 5 µM and 8 µM.
Regarding `CCCCCCCCC(CCCCCCCC)CCCCCCOCC(COP(=O)([O-])OCC[N+](C)(C)C)OC` (stereo unspecified), the MNEC in the data set filed under Rattus norvegicus is over 200 µM. In addition, in the data set with HL-60 [1] (Homo sapiens, HL-60, 24 h), the 50% inhibitory concentration (IC50) was 52 µM. Besides, the log partition coefficient (logP) in data set [3] (read-out: logP) turned out to be 8.68.
In the data set filed under Rattus norvegicus, `CCCCCCCCCCCC(CCCCCC)CCCCCCOCC(COP(=O)([O-])OCC[N+](C)(C)C)OC` (stereo unspecified) returned an MNEC of over 200 µM. In addition, the IC50 in the data set on HL-60 [1] (Homo sapiens, HL-60, 24 h) stood at 50 µM. In addition, in data set [3], the logP came to 9.08.
As to `CCCCCCCCCCCCCCCCCCOCC(COP(=O)([O-])OCC[N+](C)(C)C)OC` (stereo unspecified) [EDELFOSINE], the IC50 with K562 (Homo sapiens, K562) came to 6.1 µM; with A-431 (Homo sapiens, A-431), 13.5 µM; in the data set with HL-60 [1] (Homo sapiens, HL-60, 24 h), 6.1 µM; in the data set with HL-60 [2] (Homo sapiens, HL-60), 1 µM. In the data set listed under Rattus norvegicus, this compound came in with an MNEC of 2 µM. Besides, the lipophilicity (logP) in data set [3] (read-out: logP) stood at 6.77.
`CCCCCCC(O)CCCCCCCCCCCOCC(COCCCCC[N+](C)(C)C)OC.[Br-]` (stereo unspecified) gave an MNEC in the data set listed under Rattus norvegicus of 50 µM. The compound also showed a half-inhibitory concentration (IC50) with HL-60 [1] (Homo sapiens, HL-60, 24 h) of 25.6 µM.
On the same counts, the results for `CCCCCCCCCCCC(=O)CCCCCCOCC(COP(=O)(O)OC[C@@H](N)C(=O)O)OC` (stereo partly specified) are over 200 µM and over 160 µM.
On the same counts, the results for `CCCCCCCCCCCCCCCCOP(=O)([O-])OCC[N+](C)(C)C` [MILTEFOSINE] are 2 µM and 20.4 µM.
